From paper PMC3786212 (Structure (London, England : 1993), 2012)

T1: DCNL5^P (DCNL5 PONY domain) (Homo sapiens, UniProt Q9BTE7)
T1 sequence (Q9BTE7 46-232 limits assumed): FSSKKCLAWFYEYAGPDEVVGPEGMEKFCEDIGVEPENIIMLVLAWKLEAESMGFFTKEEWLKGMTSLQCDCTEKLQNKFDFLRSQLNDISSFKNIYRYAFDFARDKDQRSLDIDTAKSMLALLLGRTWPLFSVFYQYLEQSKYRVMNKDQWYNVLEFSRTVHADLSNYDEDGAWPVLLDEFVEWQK

T2: DCNL4^P (DCNL4 PONY domain) (Homo sapiens, UniProt Q92564)
T2 sequence (Q92564 101-287 limits assumed): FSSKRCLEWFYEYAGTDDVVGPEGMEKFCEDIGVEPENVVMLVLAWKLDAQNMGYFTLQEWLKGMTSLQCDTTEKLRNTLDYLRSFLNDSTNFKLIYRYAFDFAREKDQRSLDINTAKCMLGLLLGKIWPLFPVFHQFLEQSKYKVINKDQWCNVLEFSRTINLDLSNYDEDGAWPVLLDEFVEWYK

B1: UBE2F^NAc: N-terminally acetylated human UBE2F, NEDD8 E2, expressed in insect cells (protein)
chain: MLTLASKLKRDDGLKGSRTAATASDSTRRVSVRDKLLVKEVAELEANLPCTCKVHFPDPNKLHCFQLTVTPDEGYYQGGKFQFETEVPDAYNMVPPKVKCLTKIWHPNITETGEICLSLLREHSIDGTGWAPTRTLKDVVWGLNSLFTDLLNFDDPLNIEAAEHHLRDKEDFRNKVDDYIKRYAR
modifications: N-terminal methionine retained and N-terminally acetylated; left off: His tag, C-terminal, state not stated
B2: unacetylated UBE2F: UBE2F prepared in E. coli as SUMO fusion, unacetylated N-terminal Met (protein)
chain: B1 chain
modifications: left off: SUMO, N-terminal, cleaved

How the values were obtained:
[1] = target: UBE2F^NAc, N-terminally acetylated UBE2F (human) (UniProt Q969M7); assay: ITC
[2] = target: DCNL2^P (DCNL2 PONY domain) (Homo sapiens, UniProt Q6PH85); assay: ITC binding to DCNL2 PONY domain; settings: full-length UBE2F protein, pH 7.0, 16 °C
Outline: (§1)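 Buffer-matched by NAP-5 desalting into 25 mM HEPES, 125 mM NaCl, 1 mM BME, pH 7.0. N-terminally acetylated UBE2F in cell at 100 µM final, 16 °C. PONY domain (1 mM) injected as 2.5 µl, 5 s injections at 3 min intervals. Heats and Kd from fits of integrated data. At least two independent runs; values from one run.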

[3] = target: T1, DCNL5^P (DCNL5 PONY domain); assay: ITC binding to DCNL5 PONY domain; settings: full-length UBE2F protein, pH 7.0, 16 °C
Outline: as §1

[4] = target: T2, DCNL4^P (DCNL4 PONY domain); assay: ITC binding to DCNL4 PONY domain; settings: full-length UBE2F protein, pH 7.0, 16 °C
Outline: as §1

[5] = target: DCNL1^P (DCNL1 PONY domain) (Homo sapiens, UniProt Q96GG9); assay: ITC binding to DCNL1 PONY domain; settings: full-length UBE2F protein, pH 7.0, 16 °C
Outline: as §1

DCNL1^P (DCNL1 PONY domain), sequence (Q96GG9 60-248 limits assumed): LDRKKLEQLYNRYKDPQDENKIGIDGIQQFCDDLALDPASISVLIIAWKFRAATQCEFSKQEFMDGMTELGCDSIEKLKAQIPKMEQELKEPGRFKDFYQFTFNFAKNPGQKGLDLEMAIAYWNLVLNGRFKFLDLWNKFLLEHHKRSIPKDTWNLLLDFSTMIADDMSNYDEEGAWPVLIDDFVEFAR
DCNL2^P (DCNL2 PONY domain), sequence (Q6PH85 60-248 limits assumed): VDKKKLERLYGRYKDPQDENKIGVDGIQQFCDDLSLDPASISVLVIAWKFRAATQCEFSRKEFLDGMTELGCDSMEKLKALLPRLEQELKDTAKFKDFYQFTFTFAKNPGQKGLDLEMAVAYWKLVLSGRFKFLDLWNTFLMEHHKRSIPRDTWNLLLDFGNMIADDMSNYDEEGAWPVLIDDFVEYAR

| Molecule | fold decrease in binding against DCNL3^P [1] [fold] | Kd [3] | Kd [4] | also measured |
| --- | --- | --- | --- | --- |
| DCNL1 PONY domain (DCNL1^P) (from UniProt Q96GG9 62-259) (domain or fragment) | 5 |  |  |  |
| DCNL3 PONY domain (DCNL3^P) (from UniProt Q8IWE4 86-304) (domain or fragment) |  |  |  | Kd [1]: 1000 nM |
| DCNL2 PONY domain (DCNL2^P) (from UniProt Q6PH85 62-259) (domain or fragment) | 5 |  |  |  |
| B1 |  | too high for us to measure | too high for us to measure | fold decrease in binding relative to DCNL3^P [2]: 5 fold; fold decrease in binding relative to DCNL3^P [5]: 5 fold |
| B2 |  | could not measure binding | could not measure binding | binding (ITC) [2]: could not measure binding; binding (ITC) [5]: could not measure binding |
